Drawing on ChEMBL document CHEMBL1124808, “The synthesis and antiallergy activity of 1-(aryloxy)-4-(4-arylpiperazinyl)-2-butanol derivatives” (1990), this text covers PFA and ED50 for 15 compounds.

Type in all cases: functional
In test [1] the test system is Rattus norvegicus. The test can be described thus: Percent change in volume of foot edema of test compound to that of positive control was determined at a dose of 31.6 mg/kg in rat; -65/-78.
For test [2], the system named is Rattus norvegicus. The test can be described thus: Percent change in volume of foot edema of test compound to that of positive control was determined at a dose of 10 mg/kg in rat; -43/-77.
Test [3] relates to Rattus norvegicus. The experiment in a line: Percent change in volume of foot edema of test compound to that of positive control was determined at a dose of 10 mg/kg in rat; -26/-62.
Test [4] relates to Rattus norvegicus. The test can be described thus: Percent change in volume of foot edema of test compound to that of positive control was determined at a dose of 31.6 mg/kg in rat; -49/-78.
Test [5] relates to Rattus norvegicus. The test can be described thus: Percent change in volume of foot edema of test compound to that of positive control was determined at a dose of 31.6 mg/kg in rat; -79/-65.
Test [6] relates to Rattus norvegicus. The experiment in a line: Percent change in volume of foot edema of test compound to that of positive control was determined at a dose of 10 mg/kg in rat; +22/-73.
The test system of test [7] is Rattus norvegicus. The test can be described thus: Percent change in volume of foot edema of test compound to that of positive control was determined at a dose of 10 mg/kg in rat; -50/-80.
The subject of test [8] is Rattus norvegicus. The experiment in a line: Percent change in volume of foot edema of test compound to that of positive control was determined at a dose of 3.16 mg/kg in rat; -34/-79.
Test [9] has as its system Rattus norvegicus. The experiment in a line: Percent change in volume of foot edema of test compound to that of positive control was determined at a dose of 31.6 mg/kg in rat; -85/-82.
In test [10] the test system is Rattus norvegicus. The test can be described thus: Percent change in volume of foot edema of test compound to that of positive control was determined at a dose of 31.6 mg/kg in rat; -65/-69.
The subject of test [11] is Rattus norvegicus. The test can be described thus: Percent change in volume of foot edema of test compound to that of positive control was determined at a dose of 10 mg/kg in rat; -29/-62.
For test [12], the system named is Rattus norvegicus. The test can be described thus: Percent change in volume of foot edema of test compound to that of positive control was determined at a dose of 31.6 mg/kg in rat; -82/69.
Test [13] relates to Rattus norvegicus. The test can be described thus: Percent change in volume of foot edema of test compound to that of positive control was determined at a dose of 3.16 mg/kg in rat; -9/-69.
The test system of test [14] is Rattus norvegicus. The experiment in a line: Percent change in volume of foot edema of test compound to that of positive control was determined at a dose of 10 mg/kg in rat; -56/-69.
The test system of test [15] is Rattus norvegicus. The experiment in a line: Percent change in volume of foot edema of test compound to that of positive control was determined at a dose of 10 mg/kg in rat; +3/-73.
Test [16] relates to Rattus norvegicus. The experiment in a line: Percent change in volume of foot edema of test compound to that of positive control was determined at a dose of 31.6 mg/kg in rat; -69/-78.
The subject of test [17] is Rattus norvegicus. The experiment in a line: Percent change in volume of foot edema of test compound to that of positive control was determined at a dose of 10 mg/kg in rat; -38/-69.
Test [18] deals with Rattus norvegicus. The test can be described thus: Percent change in volume of foot edema of test compound to that of positive control was determined at a dose of 3.16 mg/kg in rat; -13/-73.
Test [19] has as its system Rattus norvegicus. The test can be described thus: Percent change in volume of foot edema of test compound to that of positive control was determined at a dose of 31.6 mg/kg in rat; -73/-68.
Test [20] deals with Rattus norvegicus. The experiment in a line: Percent change in volume of foot edema of test compound to that of positive control was determined at a dose of 31.6 mg/kg in rat; -30/-81.
Test [21] has as its system Rattus norvegicus. The experiment in a line: Percent change in volume of foot edema of test compound to that of positive control was determined at a dose of 31.6 mg/kg in rat; +7/-47.
Test [22] has as its system Rattus norvegicus. The test can be described thus: Percent change in volume of foot edema of test compound to that of positive control was determined at a dose of 10 mg/kg in rat; -53/-77.
Test [23] relates to Rattus norvegicus. The experiment in a line: Percent change in volume of foot edema of test compound to that of positive control was determined at a dose of 3.16 mg/kg in rat; -18/-77.
Test [24] relates to Rattus norvegicus. The test can be described thus: Percent change in volume of foot edema of test compound to that of positive control was determined at a dose of 31.6 mg/kg in rat; -88/-63.
The subject of test [25] is Rattus norvegicus. The test can be described thus: Percent change in volume of foot edema of test compound to that of positive control was determined at a dose of 10 mg/kg in rat; -36/-65.
In test [26] the test system is Rattus norvegicus. The experiment in a line: Percent change in volume of foot edema of test compound to that of positive control was determined at a dose of 31.6 mg/kg in rat; -80/-83.
For test [27], the system named is Rattus norvegicus. The test can be described thus: Percent change in volume of foot edema of test compound to that of positive control was determined at a dose of 10 mg/kg in rat; -14/-62.
Test [28] relates to Rattus norvegicus. The experiment in a line: Percent change in volume of foot edema of test compound to that of positive control was determined at a dose of 31.6 mg/kg in rat; -69/-69.
Test [29] concerns Rattus norvegicus. The test can be described thus: Percent change in volume of foot edema of test compound to that of positive control was determined at a dose of 31.6 mg/kg in rat; -67/-63.
For test [30], the system named is Rattus norvegicus. The experiment in a line: Percent change in volume of foot edema of test compound to that of positive control was determined at a dose of 10 mg/kg in rat; -34/-77.
The species named for a further test is Cavia porcellus. The experiment in a line: Dose that protects 50% of guinea pig from collapse was determined in guinea pig anaphylaxis assay. Particulars: read-out: PD50. The essentials:
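Guinea pigs dosed by gavage (10 mL/kg) with compound in 0.5% Tween 80/water; reference theophylline 100 mg/kg po. At 1–24 h, exposed in chamber to aerosolized 1% (w/v) egg albumin at 10 L air/min for up to 5 min; protected if no collapse within 5 min. PD50 by Litchfield and Wilcoxon.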

Structures are written as SMILES.

With `OC(CCN1CCN(c2ccc(Cl)cc2)CC1)COc1ccccc1` (stereo unspecified), the PFA in the test on Rattus norvegicus [1] is listed as -65; in the test on Rattus norvegicus [2] it was -43.

As for `OC(CCN1CCN(c2ccccc2)CC1)COc1cccc(C(F)(F)F)c1` (stereo unspecified), the PFA in the test with Rattus norvegicus [3] is on record as -26; in the test with Rattus norvegicus [4], -49.

`COc1ccccc1N1CCN(CCC(O)COc2ccccc2)CC1` (stereo unspecified): the values for the PFA with Rattus norvegicus [5] and with Rattus norvegicus [6] were -79 and 22, respectively.

In the case of `Cc1ccc(N2CCN(CCC(O)COc3ccccc3)CC2)cc1` (stereo unspecified), the PFA was -50 with Rattus norvegicus [7], -34 with Rattus norvegicus [8] and -85 in the test on Rattus norvegicus [9].

Consider `OC(CCN1CCN(c2ccccc2)CC1)COc1ccc(-c2ccccc2)cc1` (stereo unspecified), for which the PFA with Rattus norvegicus [10] is listed as -65; with Rattus norvegicus [11], -29.

On to `NC(=O)c1ccc(OCC(O)CCN2CCN(c3ccc(F)cc3)CC2)cc1` (stereo unspecified), for which the PFA with Rattus norvegicus [12] is reported as -82; in the test on Rattus norvegicus [13], -9; in the test with Rattus norvegicus [14] it was -56.

As to `COc1cccc(N2CCN(CCC(O)COc3ccccc3)CC2)c1` (stereo unspecified), the PFA in the test on Rattus norvegicus [15] is recorded as 3; in the test with Rattus norvegicus [16] it was -69.

For `NC(=O)c1ccc(OCC(O)CCN2CCN(c3ccccn3)CC2)cc1` (stereo unspecified), the PFA is -38 with Rattus norvegicus [17], -13 in the test on Rattus norvegicus [18] and -73 in the test on Rattus norvegicus [19].

`OC(CCN1CC=C(c2ccccc2)CC1)COc1ccccc1` (stereo unspecified) had a PFA in the test with Rattus norvegicus [20] of -30.

In turn, `OC(CCN1CCc2ccccc2C1)COc1ccccc1` (stereo unspecified) displayed a PFA in the test on Rattus norvegicus [21] of 7.

As to `OC(CCN1CCN(c2ccc(F)cc2)CC1)COc1ccccc1` (stereo unspecified), the PFA in the test on Rattus norvegicus [22] was -53; in the test on Rattus norvegicus [23], -18; with Rattus norvegicus [24], -88.

Consider `CC(=O)c1ccc(N2CCN(CCC(O)COc3ccccc3)CC2)cc1` (stereo unspecified), for which the PFA in the test with Rattus norvegicus [25] is -36; in the test with Rattus norvegicus [26], -80.

Regarding `COc1ccccc1OCC(O)CCN1CCN(c2ccccc2)CC1` (stereo unspecified), the PFA was -14 in the test on Rattus norvegicus [27] and -69 in the test with Rattus norvegicus [28].

In the case of `COc1ccc(N2CCN(CCC(O)COc3ccccc3)CC2)cc1` (stereo unspecified), the PFA is given as -67 in the test with Rattus norvegicus [29] and -34 in the test with Rattus norvegicus [30].

In the case of `Cn1c(=O)c2nc[nH]c2n(C)c1=O.O` [THEOPHYLLINE], in the test filed under Cavia porcellus, the ED50 turned out to be 75 mg/kg.
